Experimental findings from ChEMBL document CHEMBL4622973, “Discovery of Potent Small-Molecule SIRT6 Activators: Structure-Activity Relationship and Anti-Pancreatic Ductal Adenocarcinoma Activity” (J Med Chem, 2020) are described below.

Experiment [1] concerns the target T1, NAD-dependent protein deacylase sirtuin-6 (Homo sapiens, UniProt Q8N6T7). As to the kind of experiment: Activation of N-terminal his-tagged human SIRT6 expressed in Escherichia coli M15 [pREP4] assessed as increase in peptide demyristoylation incubated for 120 mins using Ac-EALPKK(Myr)-AMC substrate by FDL assay relative to control. In outline:
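Demyristoylation: 1 µM recombinant SIRT6 preincubated with compound for 20 min at 37 °C in 50 mM Tris-HCl pH 8.0, BSA 1 mg/mL, 1 mM DTT, with 10 µM Ac-EALPKK(Myr)-AMC. Fluorescence read. Mean ± s.d., triplicate wells, three independent experiments.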

Experiment [2] concerns the target T1, NAD-dependent protein deacylase sirtuin-6. As to the kind of experiment: Activation of N-terminal his-tagged human SIRT6 expressed in Escherichia coli M15 [pREP4] assessed as increase in peptide demyristoylation at 100 uM incubated for 120 mins using Ac-EALPKK(Myr)-AMC substrate by FDL assay relative to control. In outline: (§1)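 Demyristoylation: 1 µM recombinant SIRT6 preincubated with compound for 20 min at 37 °C in 50 mM Tris-HCl pH 8.0, BSA 1 mg/mL, 1 mM DTT, with 10 µM Ac-EALPKK(Myr)-AMC. Started with 1 mM NAD and run 120 min at 37 °C. Developed 120 min at 37 °C with 5 mg/mL trypsin/8 mM nicotinamide. Fluorescence read. Mean ± s.d., triplicate wells, three independent experiments.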

The target is the same in experiment [3]. As to the kind of experiment: Activation of N-terminal his-tagged human SIRT6 expressed in Escherichia coli M15 [pREP4] assessed as increase in peptide demyristoylation at 20 uM incubated for 120 mins using Ac-EALPKK(Myr)-AMC substrate by FDL assay relative to control. Put shortly:
as §1

Experiment [4] relates to PANC-1. As to the kind of experiment: Antitumor activity against human PANC1 cells xenografted in BALB/c nude mouse assessed as inhibition of tumor growth at 150 mg/kg/day, po for 30 days relative to control. The note with it: PANC-1, po, 720 h, read-out: TGI. The class given is functional. In outline:
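Female BALB/c nude mice, 6-8 weeks old, injected subcutaneously in the right flank with 5×10^6–1×10^7 PANC-1 cells. At 130-150 mm³, mice randomized into 4 groups (n = 6) and dosed orally once daily for 30 days against vehicle. Tumor volume followed over time. Inhibition rate assessed against control.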

A further experiment relates to ASPC1. Put plainly: Antiproliferative activity against human AsPC1 cells assessed as reduction in cell viability incubated for 72 hrs by MTT assay. The class given is functional, cell-based. As to conditions: ASPC1, 72 h. Put shortly:
(§2)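 PDAC cells grown in DMEM or RPMI1640 with 10% FBS and penicillin/streptomycin at 37 °C, 5% CO2. Plated in triplicate, then treated with a concentration series for 72 h. Viability read by MTT. IC50 calculated from dose-response curves.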
In general terms: Tetrazolium dyes change colour on reduction, which living cells bring about.

For another experiment, the system named is MIA PaCa-2. As to the kind of experiment: Antiproliferative activity against human MIAPaCa2 cells assessed as reduction in cell viability incubated for 72 hrs by MTT assay. The class given is functional, cell-based. As to conditions: MIA PaCa-2, 72 h. In outline: as §2
Experiment [5] has as its system PANC-1. Put plainly: Antiproliferative activity against human PANC1 cells assessed as reduction in cell viability incubated for 72 hrs by MTT assay. The class given is functional, cell-based. The note with it: PANC-1, 72 h. Put shortly:
as §2

The test system of a further experiment is BXPC-3. As to the kind of experiment: Antiproliferative activity against human BxPC3 cells assessed as reduction in cell viability incubated for 72 hrs by MTT assay. The class given is functional, cell-based. The note with it: BXPC-3, 72 h. In outline:
as §2

Calls of active or inactive are those of the source. The rule behind the calls is not given here.

T1 sequence (Q8N6T7 whole entry): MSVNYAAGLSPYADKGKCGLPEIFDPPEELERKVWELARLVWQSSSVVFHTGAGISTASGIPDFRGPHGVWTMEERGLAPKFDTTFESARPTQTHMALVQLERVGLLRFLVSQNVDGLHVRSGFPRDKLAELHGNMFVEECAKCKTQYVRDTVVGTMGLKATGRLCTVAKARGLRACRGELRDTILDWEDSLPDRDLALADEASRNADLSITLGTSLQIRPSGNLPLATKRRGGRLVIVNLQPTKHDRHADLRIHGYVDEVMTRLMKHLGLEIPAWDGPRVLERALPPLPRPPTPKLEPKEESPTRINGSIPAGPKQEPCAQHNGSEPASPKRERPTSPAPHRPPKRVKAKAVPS

With `COC(=O)c1c2c(c3ccccc3c1O)OC(C)(C)C=C2`, the EC1.5 in experiment [1] worked out at 228 µM. The outcome in experiment [2] was Active.
As for `O=C(Nc1ccc(C(F)(F)F)cc1)c1cc(-c2cc3ccccc3o2)nc2ccccc12`, in experiment [1], the EC1.5 worked out at 5.17 µM. For the same compound, the Activity in experiment [3] was determined as 335%.
As for `Cc1ccc(CNC(=O)c2cc(-c3cc4ccccc4o3)nc3ccccc23)cc1`, the EC1.5 in experiment [1] was 14.5 µM. Also, in experiment [3], the Activity was 208%.
Turning to `O=C(Nc1cc(C(F)(F)F)ccc1Cl)c1cc(-c2ccc3c(c2)OCCO3)nc2ccccc12`, the EC1.5 in experiment [1] is 29.4 µM. In experiment [3], the Activity is 159%.
The corresponding values for `COc1ccc(-c2cc(C(=O)Nc3cccc(Cl)c3C)c3ccccc3n2)cc1OC` are 19 µM and 199%.
Regarding `Cc1c(Cl)cccc1NC(=O)c1cc(-c2cc3ccccc3o2)nc2ccccc12`, in experiment [1], the EC1.5 came out at 9.01 µM. In addition, the Activity in experiment [3] is 205%.
In the same order, the values of `COc1ccc(-c2cc(C(=O)Nc3cc(C(F)(F)F)ccc3Cl)c3ccccc3n2)cc1` are 20.7 µM and 163%.
`COc1ccc(-c2cc(C(=O)Nc3ccc(Cl)c(Cl)c3)c3ccccc3n2)cc1OC`: in experiment [1], the EC1.5 amounted to 27.1 µM. For the same compound, the result in experiment [2] was Active. Further, the Activity in experiment [3] was determined as 148%.
For the compound `Cc1ccc(-c2cc(C(=O)Nc3cc(C(F)(F)F)ccc3Cl)c3ccccc3n2)o1`, the EC1.5 in experiment [1] was 18.6 µM. For the same compound, the Activity in experiment [3] is 184%.
For the compound `Cc1cc(Nc2cc(CN3CCOCC3)c3nc(C)c(Cc4ccc(Cl)cc4F)n3n2)n[nH]1`, in experiment [1], the EC1.5 was found to be 118 µM. Moreover, the outcome in experiment [2] was Active.
On to `O=C(Nc1cc(C(F)(F)F)cc(C(F)(F)F)c1)c1cc(-c2cc3ccccc3o2)nc2ccccc12`, for which the EC1.5 in experiment [1] is 3.11 µM. The Activity in experiment [3] came to 430%.
The corresponding values for `O=C(Nc1cc(C(F)(F)F)ccc1Cl)c1cc(-c2ccc3c(c2)OCO3)nc2ccccc12` are 14.9 µM and 228%.
Regarding `COc1cccc2cc(-c3cc(C(=O)Nc4cc(C(F)(F)F)ccc4Cl)c4ccccc4n3)oc12`, the EC1.5 in experiment [1] came to 5.96 µM. Moreover, in experiment [3], the Activity was 321%.
In the same order, the values of `CCOc1ccc(NC(=O)c2cc(-c3ccc(OC)c(OC)c3)nc3ccccc23)cc1` are 10.3 µM and 166%.
In the same order, the values of `O=C(Nc1cccc(Cl)c1Cl)c1cc(-c2cc3ccccc3o2)nc2ccccc12` are 20.7 µM and 163%.
The corresponding values for `Cc1cc(C)c(NC(=O)c2cc(-c3cc4ccccc4o3)nc3ccccc23)c(C)c1` are 3.71 µM and 315%.
For the compound `COc1ccccc1C(=O)Nc1cc2c(cc1N1CCCCC1)n(C)c(=O)n2C`, in experiment [1], the EC1.5 came out at 110 µM. For the same compound, in experiment [2], the outcome was Active.
In the case of `O=C(NCc1ccc(Cl)c(Cl)c1)c1cc(-c2cc3ccccc3o2)nc2ccccc12`, in experiment [1], the EC1.5 turned out to be 5.91 µM. Further, the Activity in experiment [3] was 314%.
In the same order, the values of `COc1ccc(-c2cc(C(=O)NC(c3ccccc3)c3ccccc3)c3ccccc3n2)cc1OC` are 5.97 µM and 276%.
In the same order, the values of `O=C(Nc1ccc(C(F)(F)F)cc1Cl)c1cc(-c2cc3ccccc3o2)nc2ccccc12` are 4.96 µM and 287%.
In the same order, the values of `COc1ccc(-c2cc(C(=O)NCc3ccc(C)cc3)c3ccccc3n2)cc1OC` are 7.78 µM and 225%.
Regarding `COc1ccc(-c2cc(C(=O)Nc3cc(C(F)(F)F)ccc3Cl)c3ccccc3n2)cc1OC`, the EC1.5 in experiment [1] is 2.84 µM. For the same compound, the Activity in experiment [3] worked out at 365%.
In the same order, the values of `COc1ccc(-c2cc(C(=O)NCc3ccc(Cl)c(Cl)c3)c3ccccc3n2)cc1OC` are 8.14 µM and 260%.
In the same order, the values of `COc1ccc(-c2cc(C(=O)Nc3cc(C)ccc3C)c3ccccc3n2)cc1OC` are 5.61 µM and 313%.
The corresponding values for `COc1ccc(-c2cc(C(=O)NCc3ccc(F)cc3)c3ccccc3n2)cc1OC` are 19.5 µM and 168%.
In the case of `O=C(Nc1cccc(F)c1)c1cc(-c2cc3ccccc3o2)nc2ccccc12`, in experiment [1], the EC1.5 is 4.86 µM. For the same compound, the Activity in experiment [3] is 216%.
The IC50 is the midpoint of a concentration-inhibition curve. `COC(=O)c1cc(NS(=O)(=O)c2cc(Cl)cc(Cl)c2)ccc1S(=O)(=O)Nc1cc(Br)c(F)cc1C`: the inhibition in vivo at 150 mg/kg/day in the experiment with PANC-1 [4] amounted to 78%. Moreover, the IC50 in the experiment on ASPC1 was found to be 50.5 µM; in the experiment on MIA PaCa-2, 55.6 µM; with PANC-1 [5], 35.2 µM; in the experiment with BXPC-3 it was 58 µM.
For the compound `COc1ccc(-c2cc(C(=O)Nc3cc(C(F)(F)F)cc(C(F)(F)F)c3)c3ccccc3n2)cc1OC`, the EC1.5 in experiment [1] is 6.38 µM. Besides, in experiment [3], the Activity came out at 250%.
The corresponding values for `Cc1ccc(C)c(NC(=O)c2cc(-c3cc4ccccc4o3)nc3ccccc23)c1` are 3.47 µM and 349%.
The corresponding values for `COc1ccc(-c2cc(C(=O)Nc3cccc(Cl)c3Cl)c3ccccc3n2)cc1OC` are 5.97 µM and 224%.
In the same order, the values of `COc1ccc(-c2cc(C(=O)Nc3cccc4ccccc34)c3ccccc3n2)cc1OC` are 7.44 µM and 327%.
For `COc1ccc(-c2cc(C(=O)Nc3c(C)cc(C)cc3C)c3ccccc3n2)cc1OC`, the EC1.5 in experiment [1] was 4.77 µM. Further, in experiment [3], the Activity was 284%.
